Test results reported in ChEMBL document CHEMBL4825680, “Structure-based discovery of potent and selective small-molecule inhibitors targeting signal transducer and activator of transcription 3 (STAT3)” (Eur J Med Chem, 2021).
Active and inactive are the calls of the source. The calls are words filed in the database; no cut-off is given here.

Columns and labels:
[1] = system: A549; assay: Antiproliferative activity against human A549 cells; format: functional, cell-based
[2] = system: MDA231-LM2-4175; assay: Antitumor activity against human MDA231-LM2-4175 cells xenografted in mouse assessed as reduction in pY705-STAT3 expression at 5 to 15 mg/kg, iv administered once daily for 20 days by Western blotting analysis; format: functional, organism-based; settings: dose 5-15 mg/kg, time 20.0 day
[3] = target: T1, Signal transducer and activator of transcription 3 (Homo sapiens, UniProt P40763); assay: Binding affinity to STAT3 (unknown origin) […]
[4] = target: T1, Signal transducer and activator of transcription 3; assay: Inhibition of STAT3 phosphorylation at Tyr705 residue in human […] cells after 3 hrs by Western blotting analysis; format: cell-based; settings: MDA-MB-468, dose 0.3-3 µM
[5] = system: MDA-MB-231; assay: Effect on total STAT3 level in human MDA-MB-231 cells at 0.3 to 3 uM measured after 3 hrs by Western blot analysis; format: functional, cell-based; settings: dose 0.3-3 µM
Outline: (§1)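 Breast cancer cells were treated with vehicle (0.1% DMSO) or compound, then lysed in RIPA with PMSF and phosphatase inhibitors. 20–50 μg protein was run on 8 or 12% SDS-PAGE, blotted to PVDF, blocked in 5% BSA, probed with primary antibodies overnight at 4 °C, then HRP secondaries, with ECL detection.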

[6] = system: MDA-MB-468; assay: Effect on total STAT3 level in human MDA-MB-468 cells at 0.3 to 3 uM measured after 3 hrs by Western blot analysis; format: functional, cell-based; settings: dose 0.3-3 µM; outline: as §1
[7] = target: T1, Signal transducer and activator of transcription 3; assay: Inhibition of HA-tagged STAT3 dimerization (unknown origin) expressed in HEK293T cells after 24 hrs by confocal microscopic analysis; format: cell-based; settings: dose 1-3 µM
Outline: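 HEK-293T cells transfected with HA-STAT3 and Flag-STAT3. After 24 h, treated with vehicle (0.1% DMSO) or compound for 24 h, with IL-6 100 ng/mL added for 30 min. Fixed in paraformaldehyde, permeabilised with Triton X-100, stained with anti-HA and anti-Flag plus Alexa 488/555 secondaries and DAPI. Confocal imaging for colocalisation.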

[8] = target: T1, Signal transducer and activator of transcription 3; assay: Inhibition of phosphorylated STAT3 nuclear translocation in human MDA-MB-231 cells after 12 hrs by immunofluorescence analysis; format: cell-based; settings: dose 0.3-3 µM
Outline: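 MDA-MB-231 cells (constitutively active STAT3) treated with vehicle or compound for 12 h. Immunofluorescence staining with a p-STAT3-specific primary antibody and an Alexa Fluor secondary antibody.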

[9] = target: T2, Signal transducer and activator of transcription 5A (Homo sapiens) (UniProt P42229); assay: Inhibition of STAT5 DNA binding in human MDA-MB-231 cells at 3 uM after 3 hrs by EMSA analysis; format: cell-based
T2 sequence (whole entry): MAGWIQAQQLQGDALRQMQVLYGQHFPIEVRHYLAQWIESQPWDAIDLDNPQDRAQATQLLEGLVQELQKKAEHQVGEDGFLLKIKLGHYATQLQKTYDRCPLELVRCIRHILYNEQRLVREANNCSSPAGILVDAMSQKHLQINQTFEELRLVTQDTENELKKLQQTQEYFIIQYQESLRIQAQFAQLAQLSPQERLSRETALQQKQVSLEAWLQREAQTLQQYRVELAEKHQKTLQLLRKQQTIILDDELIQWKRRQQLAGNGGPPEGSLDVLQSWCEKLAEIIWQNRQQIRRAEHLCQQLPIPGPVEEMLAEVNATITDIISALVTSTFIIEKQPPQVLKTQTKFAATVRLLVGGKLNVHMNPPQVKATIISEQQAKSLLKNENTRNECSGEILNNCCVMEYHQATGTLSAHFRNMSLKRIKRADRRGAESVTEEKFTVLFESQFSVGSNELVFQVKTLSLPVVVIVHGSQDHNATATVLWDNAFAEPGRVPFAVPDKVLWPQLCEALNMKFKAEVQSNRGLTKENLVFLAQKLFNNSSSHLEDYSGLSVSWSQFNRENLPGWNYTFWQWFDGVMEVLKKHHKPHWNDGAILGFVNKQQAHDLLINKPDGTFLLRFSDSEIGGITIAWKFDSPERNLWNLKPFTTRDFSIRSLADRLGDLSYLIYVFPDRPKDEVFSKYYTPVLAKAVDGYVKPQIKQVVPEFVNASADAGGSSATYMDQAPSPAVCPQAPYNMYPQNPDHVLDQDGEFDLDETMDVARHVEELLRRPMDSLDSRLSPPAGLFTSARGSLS
Outline: (§2)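 Cells exposed to vehicle or compound for 3 h. Nuclear extracts prepared and BCA-quantified. Nuclear protein (8–10 µg) incubated with biotinylated STAT3 or STAT5 probe, resolved on 6% native polyacrylamide gel, transferred to nylon membrane and detected with a gel-shift kit.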

[10] = target: T2, Signal transducer and activator of transcription 5A (Homo sapiens); assay: Inhibition of STAT5 DNA binding in human MDA-MB-468 cells at 3 uM after 3 hrs by EMSA analysis; format: cell-based; outline: as §2
[11] = target: T1, Signal transducer and activator of transcription 3; assay: Inhibition of STAT3 in human HCC70 cells assessed as downregulation of Mcl-1 expression at 0.3 to 3 uM after 24 hrs by western blot analysis; format: cell-based; settings: dose 0.3-3 µM
Outline: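 TNBC cells given vehicle (0.1% DMSO) or graded compound levels for 24 h, lysed in RIPA with PMSF and phosphatase inhibitors. BCA-quantified lysate (20–50 µg) run on SDS-PAGE, transferred to PVDF, blocked in 5% BSA. Probed overnight at 4 °C for Bcl-xL, Mcl-1 and c-Myc, with β-actin. HRP secondary, ECL detection. Three independent experiments.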

[12] = system: HCC70; assay: Inhibition of colony formation in human HCC70 cells at 0.3 uM after 10 to 15 days by crystal violet staining based assay; format: functional, cell-based; settings: time 10-15 day
Outline: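 Cells seeded at 0.5×10^3–1×10^3 per well; compound added the next day. Medium and compound renewed every 2–3 days. After about 10–15 days, colonies fixed with 4% paraformaldehyde, stained with crystal violet, scanned and quantified by image analysis. Triplicate.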

[13] = system: MDA-MB-468; assay: Induction of apoptosis in human MDA-MB-468 cells assessed as necrotic cells at 1 uM after 48 hrs by Annexin-V-FITC/propidium iodide staining based flow cytometric analysis (reference value: 0.240%); format: functional
[14] = system: MDA-MB-468; assay: Induction of apoptosis in human MDA-MB-468 cells assessed as increase in PARP cleavage at 1 uM after 48 hrs by Western blot analysis; format: functional, cell-based
Outline: (§3)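 Cells were treated with vehicle (0.1% DMSO) or compound, then analysed by western blot of RIPA lysates (20–50 μg protein, SDS-PAGE, PVDF) for PARP and cleaved caspase-7, with β-actin as loading control. Three independent experiments.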

[15] = system: MDA-MB-231; assay: Induction of apoptosis in human MDA-MB-231 cells assessed as increase in PARP cleavage at 3 uM after 48 hrs by Western blot analysis; format: functional, cell-based; outline: as §3
[16] = system: MDA-MB-231; assay: Induction of apoptosis in human MDA-MB-231 cells assessed as increase in caspase-7 cleavage at 3 uM after 48 hrs by Western blot analysis; format: functional, cell-based; outline: as §3
[17] = system: Breast cancer cell line; assay: Antitumor activity against patient-derived breast cancer cells xenografted in NOD/SCID mouse assessed as reduction in pY705-STAT3 expression at 5 to 15 mg/kg, iv administered once daily for 20 days by Western blotting analysis; format: functional, organism-based; settings: Homo sapiens, dose 5-15 mg/kg, time 20.0 day

T1 sequence (P40763 whole entry): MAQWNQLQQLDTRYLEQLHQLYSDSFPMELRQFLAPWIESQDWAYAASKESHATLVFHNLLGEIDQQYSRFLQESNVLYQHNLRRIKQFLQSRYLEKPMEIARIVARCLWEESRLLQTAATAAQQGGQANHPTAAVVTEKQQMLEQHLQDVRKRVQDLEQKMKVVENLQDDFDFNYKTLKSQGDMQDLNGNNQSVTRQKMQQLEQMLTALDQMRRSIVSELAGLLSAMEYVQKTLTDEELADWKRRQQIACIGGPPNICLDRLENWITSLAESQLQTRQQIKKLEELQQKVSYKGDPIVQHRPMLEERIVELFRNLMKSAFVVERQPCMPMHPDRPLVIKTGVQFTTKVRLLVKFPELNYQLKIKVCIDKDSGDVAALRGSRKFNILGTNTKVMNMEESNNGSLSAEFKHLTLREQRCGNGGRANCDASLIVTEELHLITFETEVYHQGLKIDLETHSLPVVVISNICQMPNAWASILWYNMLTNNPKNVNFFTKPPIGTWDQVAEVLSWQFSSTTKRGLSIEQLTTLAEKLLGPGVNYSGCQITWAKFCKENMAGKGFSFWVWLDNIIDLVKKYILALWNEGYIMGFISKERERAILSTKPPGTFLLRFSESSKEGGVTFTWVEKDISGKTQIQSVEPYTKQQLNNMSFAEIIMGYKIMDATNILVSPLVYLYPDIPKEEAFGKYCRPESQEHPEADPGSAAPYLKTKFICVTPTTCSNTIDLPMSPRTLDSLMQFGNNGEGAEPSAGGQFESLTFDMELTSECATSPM

## O=C(Cc1c(-c2ccccc2)nc2ccccn12)Nc1ccc2c(c1)S(=O)(=O)C=C2
[1]
  IC50: 1100 nM
[2]
  Activity: Active
[3]
  Kd: 432 nM
[4]
  inhibition: Dose-Dependent Effect
[5]
  Activity: inactive
[6]
  Activity: inactive
[7]
  inhibition: Dose-Dependent Effect
[8]
  inhibition: Dose-Dependent Effect
[9]
  inhibition: inactive
[10]
  inhibition: inactive
[11]
  inhibition: Active
[12]
  inhibition: Active
[13]
  Activity: 1.54%
[14]
  Activity: Active
[15]
  Activity: Active
[16]
  Activity: Active
[17]
  Activity: Active
